# Screening data (PubChem)
# tim23-1 inh = growth inhibitors of tim23-1 mutant yeast, primary screen, luminescence, uHTS; S. cerevisiae tim23-1 growth, BacTiter-Glo luminescence, 24 h; inhibition, % at 20 µM; actives 1.3% (n = 330,000); AID 463212, 2010;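 active = growth inhibition of the mutant yeast at or above 50%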;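 also: temperature-sensitive mutant grown at 25 °C; plate controls were DMSO-treated mutant yeast for no effect and medium wells lacking yeast for full effect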
# XBP1 UPR activ = activators of adaptive XBP1 UPR arm, primary screen, cell-based, CHO-XBP1 luciferase reporter, luminescence, uHTS | activation, % at 20 µM | AID 463104, 2010 | actives 0.33% (n = 330,000) | IRE1-XBP1 UPR activation; percent of tunicamycin response, DMSO as zero;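 active = versus positive control, 20 µM dose yields 30% or more activation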;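 also: 100% = tunicamycin at 10 µg/mL and 0% = DMSO only wells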
#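 Assay system: IRE1-XBP1 luciferase reporter CHO line. Input: 1000 cells/well. Buffer or medium: F12 with 10% serum. Doses: 20 µM, 1% DMSO. Times: overnight seeding at 37 °C, 6 h compound treatment at 37 °C. Technique: Steady-Glo luciferase glow luminescence, 10 min after reagent addition.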
# TIM10 inh = growth inhibitors of isogenic TIM10 control yeast, primary screen, counter-screen for tim10-1 yeast inhibitor project, luminescence, uHTS. inhibition, % at 10 µM. actives 1.4% (n = 330,000). S. cerevisiae TIM10 strain growth, BacTiter-Glo luminescence, 24 h;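 active = inhibition of 40% or more at the single tested concentration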;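 also: wild-type TIM10 isogenic control strain grown at permissive 25 °C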
# CHOP UPR activ = activators of apoptotic CHOP UPR arm, primary screen, cell-based, CHO-CHOP luciferase reporter, luminescence, uHTS. actives 0.34% (n = 330,000). UPR activation; percent of tunicamycin response over DMSO baseline. AID 449763, 2010. activation, % at 10 µM;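 active = at 10 µM dose, activation of 40% or more, normalized to positive control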;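 also: 100% = tunicamycin at 10 µg/mL and 0% = DMSO alone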
#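 Assay system: CHO cells with stable CHOP pathway luciferase reporter; Buffer or medium: F12 plus 10% serum; Times: 16-18 h cell attachment, then 6 h compound exposure, 37 °C; Signal: luciferase luminescence; Read-out basis: percent activation relative to tunicamycin control; Control set: tunicamycin high control, DMSO low control.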
# tim10-1 inh = growth inhibitors of tim10-1 mutant yeast, primary screen, luminescence, uHTS. S. cerevisiae tim10-1 ts strain growth, BacTiter-Glo, 24 h. inhibition, % at 20 µM. actives 2.2% (n = 330,000). AID 463190, 2010;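 active = inhibition of at least 40%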;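 also: mutant grown at 25 °C; 0% = DMSO wells with yeast and 100% = wells holding no yeast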
# tim10-1 confirm = growth inhibitors of tim10-1 mutant yeast, confirmation, single concentration, luminescence, S. cerevisiae; shares compounds with tim10-1 inh; S. cerevisiae tim10-1 ts strain growth, BacTiter-Glo, 24 h; inhibition, % at 20 µM; actives 56% (n = 7,400); AID 463213, 2010;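 active = inhibition of yeast growth at or above a set limit in either of two repeat tests at 20 µM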;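 also: tim10-1 mutant grown at permissive 25 °C to find synthetic lethal compounds; 0% = DMSO yeast wells and 100% = medium wells without yeast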
# tim10 confirm = growth inhibitors of wild-type TIM10 yeast, confirmation, counter-screen for tim10-1 synthetic lethality project, single concentration, luminescence, S. cerevisiae; actives 63% (n = 4,600); shares compounds with TIM10 inh; AID 463215, 2010; S. cerevisiae tim10 strain growth, BacTiter-Glo luminescence, 24 h; inhibition, % at 10 µM;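 active = inhibition of yeast growth at or above a set limit in either of two replicates at 10 µM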;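 also: this counterscreen used the strain with wild-type TIM10; 0% = yeast with DMSO and 100% = medium wells lacking yeast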
# tim23-1 confirm = tim23-1 mutant yeast growth inhibitors, confirmation, luminescence, single concentration. actives 83% (n = 4,400). shares compounds with tim23-1 inh. inhibition, % at 20 µM. S. cerevisiae tim23-1 growth, BacTiter-Glo luminescence, 24 h;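 active = inhibition above about 39% in either of two replicate wells at 20 µM, limit read from the data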;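 also: temperature-sensitive tim23-1 mutant grown at 25 °C; 0% = DMSO wells with yeast and 100% = medium wells without yeast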
# * = called active by the depositor; . = no result shown. The list is not random: actives were taken first. Their share in the collection is about 3.9%.
SMILES,tim23-1 inh,XBP1 UPR activ,TIM10 inh,CHOP UPR activ,tim10-1 inh,tim10-1 confirm,tim10 confirm,tim23-1 confirm
O=C(NC(=S)Nc1ccccc1N1CCCCC1)c1ccco1,54*,2,52*,0,49*,37*,-18,51*
Cn1ccsc1=NC(=O)c1ccc([N+](=O)[O-])o1,57*,-2,-82,1,50*,24,.,58*
OCCOCCNc1ncnc2c1c(-c1ccccc1)cn2-c1ccccc1,50*,-2,26,2,47*,4,.,46*
O=C(NC(=S)NC1CCCCC1)c1ccc(F)cc1,69*,-4,34,2,42*,32*,.,56*
N#C/C(=C\c1cccnc1)C(=O)NC1CCCCC1,70*,-2,65*,-1,58*,41*,-18,70*
O=C(CN1CCN(C(=O)C2CCCO2)CC1)Nc1cc(Cl)ccc1Cl (stereo not drawn),14,-1,17,-1,20,.,.,.
O=C(/C=C/c1ccco1)NC(=S)Nc1ccccc1N1CCOCC1,55*,-1,43*,3,50*,27,51*,48*
Cc1cc(C(=O)CSc2nncs2)c(C)n1Cc1ccco1,30,-8,19,0,12,.,.,.
Cc1cccc(/C(N)=N/OC(=O)N2CCOCC2)c1,9,4,2,4,-3,.,.,.
Cc1ccc(-n2cnc3scc(-c4cccs4)c3c2=O)cc1,50*,-1,31,1,41*,45*,.,58*
COc1cccc(C(=O)NCCS(=O)(=O)N2CC(C)CC(C)C2)c1 (stereo not drawn),2,-2,-2,-3,8,.,.,.
Cc1ccc(S(=O)(=O)N(CC(=O)N2CCCC2)C2CCCCC2)cc1,12,-3,14,-1,12,.,.,.
Cc1cc(C)n(CC(O)Cn2c3ccc(Cl)cc3c3cc(Cl)ccc32)c(=O)n1 (stereo not drawn),54*,-4,61*,1,57*,54*,56*,47*
C(=C\c1ccccn1)/c1ccccn1,10,3,-7,6,4,.,.,.
Cc1cccc(/C(N)=N/OC(=O)CCCN2C(=O)c3ccccc3C2=O)c1,28,-1,2,-5,15,.,.,.
O=C(NC(=S)NCc1ccccc1)c1ccccc1F,51*,4,22,4,40*,27*,.,25
Fc1c(CSC(=S)N2CCOCC2)cccc1CSC(=S)N1CCOCC1,15,-2,12,1,17,.,.,.
COc1ccc2oc(-c3ccco3)cc(=O)c2c1,8,-1,-23,3,-6,.,.,.
COc1ccc(/C=N/NC(=O)c2ccncc2)cc1Cn1nc([N+](=O)[O-])c(Br)c1C,11,0,13,-1,9,.,.,.
Cc1cc2n(n1)C(c1c[nH]c3ccccc13)Nc1ccccc1-2 (stereo not drawn),71*,2,40*,0,60*,34*,33*,-23
NNC(=O)c1cc2c(s1)-c1cc(Cl)ccc1SC2,55*,4,27,4,57*,44*,.,49*
COc1cc(OC)c(/C=C2\C(=O)Nc3ccccc32)c(OC)c1,46,-1,23,-2,39,.,.,.
CCCN(C(=O)CCOc1ccc(C(C)(C)C)cc1)c1c(N)n(Cc2ccccc2)c(=O)[nH]c1=O,-11,1,-4,1,0,.,.,.
CC(C)(C)C1C/C(=C/c2ccccn2)C(=O)/C(=C/c2ccccn2)C1 (stereo not drawn),68*,-7,69*,-9,66*,70*,75*,27
Cc1nc2ccccc2n2c(-c3ccccc3)c3c(=O)n(C)c(=O)n(C)c3c12,17,7,5,-2,14,.,.,.
SMILES,tim23-1 inh,XBP1 UPR activ,TIM10 inh,CHOP UPR activ,tim10-1 inh,tim10-1 confirm,tim10 confirm,tim23-1 confirm
O=[N+]([O-])/C=C/c1cn(Cc2ccc(F)cc2)c2ccccc12,65*,-3,69*,9,72*,66*,74*,71*
CCOC(=O)c1sc2nc(NC(=O)C(C)(C)C)sc2c1C,63*,8,41*,12,55*,31*,44*,57*
CCN(CC)CCNc1c2c(c(C#N)c3nc4ccccc4n13)CCCC2,57*,1,60*,0,68*,56*,53*,67*
C=CC[C@@H](CC(=O)N[C@H](CO)Cc1ccccc1)C(=O)N[C@H](COC(=O)[C@@H](CC=C)CC(=O)OC(C)(C)C)Cc1ccccc1,23,-2,11,0,6,.,.,.
CC(C)(C)N=Cc1c(O)ccc2oc3c(c12)CCCC3,63*,-1,34,2,41*,33*,.,64*
Cc1onc(-c2c(F)cccc2Cl)c1C(=O)Nc1sc2c(c1C(N)=O)CCC2,35,2,28,-1,32,.,.,.
N/C(=N\OC(=O)c1cc(-c2ccccc2)nc2ccccc12)c1ccc(Cl)cc1,70*,2,89*,1,59*,44*,87*,42*
Cc1cc(N2CCN(c3nc(-c4ccccc4)cs3)CC2)c2ccccc2n1,63*,-3,15,2,51*,42*,.,52*
CCOC(=O)C1(C)Oc2ccccc2C(C(=O)OC)=C1C(=O)OC (stereo not drawn),29,1,-12,5,4,.,.,.
CCOc1ncccc1C(=O)Nc1c(C)n(C)n(-c2ccccc2)c1=O,0,6,-8,2,-17,.,.,.
COc1ccc(N2CCN(C(CNC(=O)OCc3ccccc3)c3ccco3)CC2)cc1 (stereo not drawn),29,-1,10,0,27,.,.,.
C=CS(=O)(=O)N(Cc1ccc(Cl)c(Cl)c1)C[C@@H](O)CO,38,-2,0,3,20,.,.,.
CCOC(=O)C1=C(O)/C(=C/c2ccc(OCC(=O)O)c(OCC)c2)SC1=Nc1ccc(OC)cc1,16,-3,6,1,15,.,.,.
CCOc1ccc(Nc2nc(N)c3ccccc3n2)cc1,57*,-10,46*,-7,62*,65*,50*,65*
CCOC(=O)c1c(NC(C)=O)sc2c1CCN(Cc1ccccc1)C2,6,0,3,-1,4,.,.,.
